One molecule from ChEMBL document CHEMBL4808178 (J Med Chem, 2021) can be followed below.

Usually inhibition stands for the percentage by which the read-out fell short of the control. By pIC50 is commonly meant the IC50 on a negative log10 scale, so that one unit is a factor of ten. The term MRT last denotes the average time that molecules of a dose stay in the body.

The subject of data set [1] is HCT-116. Briefly: Induction of apoptosis in human HCT116 cells assessed as viable cells at 10 uM after 24 hrs by annexin V-FITC/propidium iodide staining based flow cytometry (reference value: 88.3%). The class given is functional. The conditions noted are these: read-out: Activity.
The subject of data set [2] is HCT-116. Briefly: Inhibition of cell stemness in human HCT116 cells assessed as reduction in Nanog mRNA transcription levels at 20 uM after 24 hrs by RT-qPCR analysis. The class given is functional, cell-based. In a few lines: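 Sorted ALDH⁺ HCT-116 cells treated 24 h; TRIZOL RNA, one-step RT-qPCR (RT 10 min 55 °C; 95 °C 1 min; 39 cycles 95 °C 10 s/60 °C 30 s) with melting-curve check; β-actin reference; fold change by 2^−ΔΔCt; t test, mean ± SD, n = 3.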
A general note: Real-time PCR tracks product formation cycle by cycle.

The target of data set [3] is T1, Ephrin type-A receptor 1 (Homo sapiens) (UniProt P21709).
T1 sequence (whole entry): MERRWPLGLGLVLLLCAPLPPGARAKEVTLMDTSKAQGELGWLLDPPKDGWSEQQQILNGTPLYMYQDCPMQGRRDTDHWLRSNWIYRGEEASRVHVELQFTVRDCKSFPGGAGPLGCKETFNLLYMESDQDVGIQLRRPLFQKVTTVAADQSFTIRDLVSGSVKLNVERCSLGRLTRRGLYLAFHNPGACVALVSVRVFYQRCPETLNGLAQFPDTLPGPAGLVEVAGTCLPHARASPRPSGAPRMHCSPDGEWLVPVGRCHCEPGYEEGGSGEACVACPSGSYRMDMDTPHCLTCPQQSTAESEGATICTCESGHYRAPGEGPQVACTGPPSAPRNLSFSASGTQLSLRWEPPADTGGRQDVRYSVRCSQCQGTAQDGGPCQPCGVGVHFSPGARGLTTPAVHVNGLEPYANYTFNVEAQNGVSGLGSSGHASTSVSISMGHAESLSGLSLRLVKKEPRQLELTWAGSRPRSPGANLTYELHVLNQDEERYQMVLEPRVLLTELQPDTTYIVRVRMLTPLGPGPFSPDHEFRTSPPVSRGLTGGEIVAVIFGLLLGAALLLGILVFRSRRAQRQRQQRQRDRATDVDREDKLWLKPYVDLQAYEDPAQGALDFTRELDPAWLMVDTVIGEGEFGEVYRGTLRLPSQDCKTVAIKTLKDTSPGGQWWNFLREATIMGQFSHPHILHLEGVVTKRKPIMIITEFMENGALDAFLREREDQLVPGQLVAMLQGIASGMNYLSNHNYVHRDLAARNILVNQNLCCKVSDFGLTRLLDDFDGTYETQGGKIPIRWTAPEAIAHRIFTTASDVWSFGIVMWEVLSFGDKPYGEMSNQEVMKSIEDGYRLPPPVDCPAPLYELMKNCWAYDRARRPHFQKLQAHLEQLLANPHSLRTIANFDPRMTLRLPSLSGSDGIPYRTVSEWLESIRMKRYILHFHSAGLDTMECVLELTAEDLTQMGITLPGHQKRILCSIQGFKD
Briefly: Inhibition of EPHA1 (unknown origin) assessed as residual activity at 1 uM relative to control. In a few lines: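 Single-concentration screen at 1 μmol/L against a panel of 208 kinases, run as a commercial service; activity expressed relative to control.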

The test system of data set [4] is HCT-116. Briefly: Induction of cell cycle arrest in human HCT116 cells assessed as accumulation at S phase at 20 uM after 24 hrs by propidium iodide-staining based flow cytometry (reference value: 36.43%). The data set is classed as functional. A general note: A flow cytometer gives signals particle by particle.
Data set [5] relates to HCT-116. Briefly: Inhibition of cell stemness in human HCT116 cells assessed as reduction in size of tumor spheres at 5 uM after 10 days by microscopic analysis. The class given is functional, cell-based. The conditions noted are these: time 10.0 day. In a few lines: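 Sorted ALDH⁺ HCT-116 cells, 800/well, in serum-free DMEM with B27 (1:50), EGF 20 ng/mL, β-FGF 10 ng/mL; co-incubated with compound (5 μM) or DMSO vehicle for 10 days; sphere number, diameter and morphology scored from microscopy images; mean ± SD, n = 3.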

For data set [6], the target named is T2, Aldehyde dehydrogenase 1A1 (Homo sapiens) (UniProt P00352).
T2 sequence (whole entry): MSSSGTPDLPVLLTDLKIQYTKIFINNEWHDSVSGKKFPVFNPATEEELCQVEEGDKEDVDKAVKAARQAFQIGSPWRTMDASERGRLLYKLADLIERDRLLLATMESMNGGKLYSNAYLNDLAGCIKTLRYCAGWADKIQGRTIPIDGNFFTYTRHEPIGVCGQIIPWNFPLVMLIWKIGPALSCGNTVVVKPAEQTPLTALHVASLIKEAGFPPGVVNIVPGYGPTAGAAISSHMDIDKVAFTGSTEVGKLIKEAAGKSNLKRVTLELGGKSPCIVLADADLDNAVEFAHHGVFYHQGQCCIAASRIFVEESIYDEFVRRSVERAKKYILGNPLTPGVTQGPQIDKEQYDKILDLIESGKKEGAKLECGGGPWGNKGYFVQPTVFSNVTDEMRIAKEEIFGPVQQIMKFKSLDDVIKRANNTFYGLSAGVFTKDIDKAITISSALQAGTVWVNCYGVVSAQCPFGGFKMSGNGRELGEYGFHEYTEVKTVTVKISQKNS
Briefly: Inhibition of ALDH1A1 in human HCT116 cells at 20 uM after 24 hrs by aldefluor staining based fluorescence analysis. The class given is cell-based. To be noted: HCT-116. In a few lines:
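HCT-116 cells, 2 × 10⁵/well, grown overnight at 37 °C, 5% CO₂, then treated 24 h (vehicle DMSO). Aldefluor staining read in FITC channel by FACS for proportion of ALDH⁺ cells; DEAB-pretreated cells set baseline fluorescence.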

The test system of data set [7] is MCF7. Briefly: Cytotoxicity against human MCF7 cells assessed as reduction in cell viability incubated for 72 hrs by MTT assay. The class given is functional, cell-based. The conditions noted are these: MCF7, 72 h. In a few lines:
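About 5 × 10³ cells/well, seeded overnight at 37 °C, 5% CO₂, in DMEM or RPMI-1640 with 10% FBS and antibiotics. DMSO-dissolved compounds diluted in medium, exposure 72 h.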

Data set [8] is described as follows: MRT(0 to t) in Sprague-Dawley rat at 25 mg/kg, po measured up to 48 hrs by LC-MS/MS analysis. The class given is ADME, organism-based. The conditions noted are these: in vivo. In a few lines: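 Overnight-fasted male SD rats (250−270 g, n = 3/group), single oral 25 mg/kg in 5% CMC-Na (reference sodium salt in phosphate buffer); plasma at 0.25–48 h (12 timepoints), stored −40 °C; LC−MS/MS with internal-standard calibration 3–3000 ng/mL; parameters fitted by model.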

Data set [9] in a line: Toxicity in BALB/c mouse xenografted with human HCT116 cells assessed as effect on kidney tissue at 60 to 90 mg/kg, po administered twice daily for 4 weeks and measured every 3 days by HE staining based assay. To be noted: in vivo, 672 h, dose 60-90 mg/kg. The class given is organism-based, HCT-116. In a few lines:
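Male 5-week BALB/c nude mice (16−18 g), 0.2 mL of 5 × 10⁷ cells/mL HCT-116 injected into right armpit; at ~100 mm³ randomized, 5/group; intragastric 60 or 90 mg/kg twice daily for 4 weeks; tumor volume and body weight every 3 days; after sacrifice heart, liver, spleen, lung, kidney HE-stained.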

pIC50: −log10 of the molar value. Activity calls are given as the source filed them. No cut-off for these calls is given here.

For `O=C(NCCO)c1ccc2c(c1)nc(Nc1cccc(Cl)c1)c1ccncc12`, the viability at 10 µM in data set [1] turned out to be 56.4%. Besides, the inhibition entry in [2] and in data set [5] was “Active” in each case. The Activity in data set [3] was 45.2%; in data set [4] it was 5.36%; in data set [9], “Non-Toxic”. Further, the inhibition in data set [6] stood at 96%. In data set [7], the negative logarithm of the IC50 (pIC50) is 5.12. The molecule further returned an MRT last at 48 h in [8] of 6.21 h.
